Calls of active or inactive are those of the source. No cut-off for these calls is given here.
Columns and labels:
PC-3 = test: Antiproliferative activity against human PC3 cells after 24 hrs by CCK-8 assay; type: functional, cell-based; conditions: PC-3, 24 h
Outline: (§1)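 Media with 10% FBS plus penicillin/streptomycin: RPMI1640 (DU145), F12 (LNCaP), DMEM (PC-3). Log-phase cells seeded at 1 × 10^5 cells/mL and grown 24 h at 37 °C, 5% CO2, then given various compound concentrations for 24 h. CCK-8 added for 1 h, absorbance read at 450 nm. Inhibition = (1 − OD treated/OD control) × 100%. IC50 from linear regression; three independent experiments.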

DU-145 = test: Antiproliferative activity against human DU145 cells after 24 hrs by CCK-8 assay; type: functional, cell-based; conditions: DU-145, 24 h; outline: as §1
LNCaP = test: Antiproliferative activity against human LNCAP cells after 24 hrs by CCK-8 assay; type: functional, cell-based; outline: as §1
RWPE-1 = test: Antiproliferative activity against human RWPE1 cells after 24 hrs by CCK-8 assay; type: cell-based; conditions: RWPE-1, 24 h
Outline: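 RWPE-1 grown in DMEM with 10% FBS, penicillin 100 U/mL and streptomycin 0.1 mg/mL at 37 °C, 5% CO2. Log-phase cells seeded at 1 × 10^5 cells/mL, cultured 24 h, then exposed to various compound concentrations for 24 h. CCK-8 added, 1 h at 37 °C, absorbance read at 450 nm. Inhibition = (1 − OD treated/OD control) × 100%. IC50 by linear regression of concentration-response curves. Three independent experiments.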

[1] = biological target: T1, Androgen receptor (Homo sapiens) (UniProt P10275); conditions: at 10 µM
T1 sequence (whole entry): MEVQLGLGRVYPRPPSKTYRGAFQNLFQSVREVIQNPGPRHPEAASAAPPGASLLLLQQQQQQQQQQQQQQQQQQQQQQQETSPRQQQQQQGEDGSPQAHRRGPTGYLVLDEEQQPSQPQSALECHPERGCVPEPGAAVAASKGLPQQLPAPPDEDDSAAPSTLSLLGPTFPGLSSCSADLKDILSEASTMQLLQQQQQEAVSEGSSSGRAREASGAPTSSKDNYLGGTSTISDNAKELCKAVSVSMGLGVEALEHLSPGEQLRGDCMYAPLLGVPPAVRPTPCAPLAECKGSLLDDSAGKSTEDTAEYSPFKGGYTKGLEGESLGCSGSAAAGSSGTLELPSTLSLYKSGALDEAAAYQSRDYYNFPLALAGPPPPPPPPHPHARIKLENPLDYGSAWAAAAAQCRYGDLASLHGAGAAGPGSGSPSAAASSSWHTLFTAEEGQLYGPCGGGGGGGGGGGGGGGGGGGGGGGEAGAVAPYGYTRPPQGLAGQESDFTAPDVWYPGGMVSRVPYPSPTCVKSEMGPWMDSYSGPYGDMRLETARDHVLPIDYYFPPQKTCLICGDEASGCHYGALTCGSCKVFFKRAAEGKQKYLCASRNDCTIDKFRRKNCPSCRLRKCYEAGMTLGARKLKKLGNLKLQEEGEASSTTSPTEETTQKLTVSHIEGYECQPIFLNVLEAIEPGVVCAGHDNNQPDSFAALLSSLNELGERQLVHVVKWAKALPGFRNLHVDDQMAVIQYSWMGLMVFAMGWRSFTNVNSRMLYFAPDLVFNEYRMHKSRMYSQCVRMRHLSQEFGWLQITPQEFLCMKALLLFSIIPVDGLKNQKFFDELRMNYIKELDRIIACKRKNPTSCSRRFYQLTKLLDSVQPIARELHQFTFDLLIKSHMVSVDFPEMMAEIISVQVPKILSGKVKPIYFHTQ

Androgen receptor = biological target: T2, Androgen receptor (Rattus norvegicus, UniProt P15207); test: Displacement of fluormone-AL Green from His-tagged/GST-fused recombinant rat androgen receptor LBD expressed in insect cells measured after 4 hrs by fluorescence polarization assay
T2 sequence (P15207 whole entry): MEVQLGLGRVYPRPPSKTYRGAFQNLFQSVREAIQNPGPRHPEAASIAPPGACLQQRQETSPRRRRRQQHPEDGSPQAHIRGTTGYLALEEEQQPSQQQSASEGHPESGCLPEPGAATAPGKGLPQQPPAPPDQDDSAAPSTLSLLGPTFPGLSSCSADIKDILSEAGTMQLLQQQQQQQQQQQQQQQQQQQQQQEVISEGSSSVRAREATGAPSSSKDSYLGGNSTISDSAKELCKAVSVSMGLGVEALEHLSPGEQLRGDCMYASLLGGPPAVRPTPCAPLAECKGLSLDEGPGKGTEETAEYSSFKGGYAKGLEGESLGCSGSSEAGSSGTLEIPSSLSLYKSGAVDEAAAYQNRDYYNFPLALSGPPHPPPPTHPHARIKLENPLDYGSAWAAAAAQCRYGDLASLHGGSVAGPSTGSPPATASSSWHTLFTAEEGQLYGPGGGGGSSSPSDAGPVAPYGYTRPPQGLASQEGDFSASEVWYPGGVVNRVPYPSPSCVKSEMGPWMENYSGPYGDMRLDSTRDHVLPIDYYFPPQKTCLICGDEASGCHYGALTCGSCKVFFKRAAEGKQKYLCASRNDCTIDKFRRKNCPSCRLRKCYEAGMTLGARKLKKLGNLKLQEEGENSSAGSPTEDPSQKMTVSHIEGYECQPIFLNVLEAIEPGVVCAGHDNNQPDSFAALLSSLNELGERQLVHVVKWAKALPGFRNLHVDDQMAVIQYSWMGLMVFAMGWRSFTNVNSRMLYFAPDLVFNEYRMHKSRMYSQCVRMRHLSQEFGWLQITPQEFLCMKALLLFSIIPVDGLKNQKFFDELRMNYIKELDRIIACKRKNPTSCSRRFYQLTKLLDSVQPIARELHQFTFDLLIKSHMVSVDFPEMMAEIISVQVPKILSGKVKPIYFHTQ

Row | Structure (SMILES) | IC50 (PC-3) [µM] | IC50 (DU-145) [µM] | IC50 (LNCaP) [µM] | IC50 (RWPE-1) [µM] | inhibition [1] | IC50 (Androgen receptor) [µM]
1 | COc1ccccc1OCCc1ccc(CN2CCN(c3ccccc3)CC2)cc1 | > 50 | > 50 | > 50 | > 50 |  | 
2 | Fc1ccc(OCCc2ccc(CN3CCN(c4ccccc4)CC3)cc2)cc1 | 5.7 | 6.86 | 7.83 | 4.62 | 35.1% | 
3 | Cc1ccc(OCCc2ccc(CN3CCN(c4ccccc4)CC3)cc2)cc1 | 1.47 | 10.1 | 5.62 | > 50 | 54.7% | 3.66
4 | COc1ccc(OCCc2ccc(CN3CCN(c4ccccc4)CC3)cc2)cc1 | 8.95 | 9.79 | 7.46 | > 50 | 67.1% | 1.15
5 | Fc1ccccc1OCCc1ccc(CN2CCN(c3ccccc3)CC2)cc1 | 48.8 | 7.21 | 17.8 | 19.7 |  | 
6 | Brc1ccc(OCCc2ccc(CN3CCN(c4ccccc4)CC3)cc2)cc1 | 6.69 | 10.1 | 13.5 | 15.7 |  | 
7 | FC(F)(F)c1ccc(OCCc2ccc(CN3CCN(c4ccccc4)CC3)cc2)cc1 | 4.96 | 4.81 | 8.76 | 13.2 | 48.2% | 4.03
8 | C[C@]12C=CC3=C4CCC(=O)C=C4CC[C@H]3[C@@H]1CC[C@@]2(C)O |  |  |  |  | inactive | 
9 | c1ccc(OCCc2ccc(CN3CCN(c4ccccc4)CC3)cc2)cc1 | 8.2 | 9.82 | 6.67 | > 50 | 40.6% | 
10 | N#Cc1ccc(OCCc2ccc(CN3CCN(c4ccccc4)CC3)cc2)cc1 | 1.05 | 46.2 | 43.6 | > 50 | 47.2% | 4.22
11 | Clc1ccccc1OCCc1ccc(CN2CCN(c3ccccc3)CC2)cc1 | > 50 | 38.6 | > 50 | > 50 |  | 
12 | Brc1ccccc1OCCc1ccc(CN2CCN(c3ccccc3)CC2)cc1 | > 50 | 11.6 | 41.9 | > 50 |  | 
13 | Cc1cc(C)cc(OCCc2ccc(CN3CCN(c4ccccc4)CC3)cc2)c1 | 2.99 | 3.44 | 7.43 | 4.86 | 16.7% | 
14 | c1ccc(N2CCN(Cc3ccc(CCOc4cccc5c4CCCC5)cc3)CC2)cc1 | 17.7 | 12.2 | 19.3 | 27.8 |  | 
15 | Cc1ccccc1OCCc1ccc(CN2CCN(c3ccccc3)CC2)cc1 | 15.1 | 29.2 | 34.9 | > 50 |  | 
16 | O=[N+]([O-])c1ccc(OCCc2ccc(CN3CCN(c4ccccc4)CC3)cc2)cc1 | 9.23 | 8.74 | 8.51 | 3.87 | 50.1% | 3.82
17 | COc1ccccc1N1CCN(CC(O)COc2cccc3ccccc23)CC1 (stereo unspecified) [NAFTOPIDIL] |  |  |  | > 50 |  | 
18 | c1ccc(N2CCN(Cc3ccc(CCOc4ccc5c(c4)CCCC5)cc3)CC2)cc1 | > 50 | 40.4 | > 50 | > 50 |  | 
19 | Cc1ccc(OCCc2ccc(CN3CCN(c4ccccc4)CC3)cc2)cc1C | 6.72 | 15.6 | 17.6 | 12.3 |  | 
20 | FC(F)(F)c1ccccc1OCCc1ccc(CN2CCN(c3ccccc3)CC2)cc1 | > 50 | 9.43 | 32.2 | > 50 |  | 
21 | CC(C)(C)c1ccc(OCCc2ccc(CN3CCN(c4ccccc4)CC3)cc2)cc1 | 4.86 | 28 | 17.9 | 21.1 |  | 
22 | Clc1ccc(OCCc2ccc(CN3CCN(c4ccccc4)CC3)cc2)cc1 | 3.59 | 9.2 | 8.64 | 4.76 | 32.4% | 
23 | CC(C)c1ccc(OCCc2ccc(CN3CCN(c4ccccc4)CC3)cc2)cc1 | > 50 | 6.4 | > 50 | > 50 | 40.2% | 
24 | N#Cc1ccccc1OCCc1ccc(CN2CCN(c3ccccc3)CC2)cc1 | > 50 | 2.51 | > 50 | > 50 | 32.1% | 
25 | CCOc1ccc(OCCc2ccc(CN3CCN(c4ccccc4)CC3)cc2)cc1 | > 50 | 14.2 | > 50 | > 50 |  | 
26 | Clc1ccc(OCCc2ccc(CN3CCN(c4ccccc4)CC3)cc2)cc1Cl | 23 | 5.36 | 19.8 | > 50 | 41.1% | 
27 | N#Cc1ccc(OCCc2ccc(CN3CCN(c4ccccc4)CC3)cc2)c(F)c1 | > 50 | 0.77 | > 50 | > 50 | 24.5% | 
28 | CC(C)(C)NC(=O)[C@H]1CC[C@H]2[C@@H]3CC[C@H]4NC(=O)C=C[C@]4(C)[C@H]3CC[C@]12C [FINASTERIDE] |  | 14.5 | 13.5 |  |  | 
29 | c1ccc(N2CCN(Cc3ccc(CCOc4cccc5ccccc45)cc3)CC2)cc1 | 4.72 | 16 | 8.92 | 12.2 | 32.5% | 
30 | Clc1cc(Cl)cc(OCCc2ccc(CN3CCN(c4ccccc4)CC3)cc2)c1 | 10.1 | 13.2 | 19.4 | 47.2 |  | 
